Published values gathered from unrelated publications.
Lines come from different studies, so protocols differ.
ALK: ALK tyrosine kinase receptor (ALK, Homo sapiens, UniProt Q9UM73)
PDE1A: Dual specificity calcium/calmodulin-dependent 3',5'-cyclic nucleotide phosphodiesterase 1A (PDE1A, Homo sapiens, UniProt P54750)
CCR2: C-C chemokine receptor type 2 (CCR2, Homo sapiens, UniProt P41597)
CTSB: Cathepsin B (CTSB, Homo sapiens, UniProt P07858)
SCN5A: Sodium channel protein type 5 subunit alpha (SCN5A, Homo sapiens, UniProt Q14524)
PTPRC: Receptor-type tyrosine-protein phosphatase C (PTPRC, Homo sapiens, UniProt P08575)
SIRT6: NAD-dependent protein deacylase sirtuin-6 (SIRT6, Homo sapiens, UniProt Q8N6T7)
FASN: Fatty acid synthase (FASN, Gallus gallus, UniProt P12276)
PARP2: Poly [ADP-ribose] polymerase 2 (PARP2, Homo sapiens, UniProt Q9UGN5)
FYN: Tyrosine-protein kinase Fyn (FYN, Homo sapiens, UniProt P06241)

SMILES	target	read-out	mode	method	cells	notes	IC50 [nM]
CNC[C@]1(c2ccc(F)cc2F)C[C@H]1Oc1ccc(C#N)cc1-c1cc(C)[nH]n1 (racemic)	ALK	enzyme activity	inhibitor	TR-FRET			49
COc1cc(C[C@H]2C(=O)OC[C@@H]2Cc2ccc(OC)c(OC)c2)ccc1O	PDE1A	enzyme activity	inhibitor				> 20000
CN(Cc1ccc(NC(=O)C2=Cc3cc(-c4ccc(OCCCF)cc4)ccc3CCC2)cc1)C1CCOCC1	CCR2	calcium signal	antagonist				130
COc1cc(/C=N/n2c(C)nc3ccc(Br)cc3c2=O)ccc1OCc1ccc(Cl)cc1	CTSB	enzyme activity	inhibitor				45800
CSc1nc(C)c(-c2ccnc(N[C@H]3CC[C@H](NC(=O)c4ccccc4)CC3)c2)[nH]1	Mitogen-activated protein kinase 10 (MAPK10, Homo sapiens, UniProt P53779)	enzyme activity	inhibitor	ELISA			1220
O=C(NCCN1CCCC1)c1cc(-c2ccc(CN3CCOCC3)cc2)nc2ccc(F)cc12	SCN5A	ion current	inhibitor	patch clamp			16000
CCN(CC)C(=S)SSC(=S)N(CC)CC	PTPRC	enzyme activity	inhibitor	fluorescence			> 500000
CN1CCN(c2ccc(Nc3ncc4cc(C#N)c(=O)n(C5CCCC5)c4n3)cc2)CC1	Serine/threonine-protein kinase D3 (PRKD3, Homo sapiens, UniProt O94806)	enzyme activity	inhibitor				70.9
Cc1ccc(C(=O)Nc2ccc(Oc3cc4cnn(C)c4cc3-c3cn[nH]c3)c(F)c2)c(=O)n1-c1ccc(F)cc1	Vascular endothelial growth factor receptor 3 (FLT4, Homo sapiens, UniProt P35916)	enzyme activity	inhibitor	radiometric			23
Nc1nonc1-n1cc(C(=O)N/N=C/c2ccc([N+](=O)[O-])cc2O)nn1	SIRT6	enzyme activity	inhibitor	fluorescence			121000
NC(=S)c1ccc(C(=O)NOCc2ccc(C(F)(F)F)cc2)cc1	SIRT6	enzyme activity	inhibitor	fluorescence			2030
C=C(C)[C@H](CC=C(C)C)Cc1c(O)cc(O)c2c1O[C@H](c1ccccc1O)CC2=O	FASN	enzyme activity	inhibitor	radiometric			8500
COc1ccc(CONC(=O)c2ccc(C(N)=O)cc2)cc1	SIRT6	enzyme activity	inhibitor	fluorescence			7490
Cc1cc(-c2cc(C#N)ccc2O[C@@H]2C[C@]2(CN)c2ccc(F)cc2F)n[nH]1 (racemic)	ALK	phosphorylation in cells	inhibitor	ELISA			160
NC(=O)c1ccc(C(=O)NOCc2ccc(Sc3cc(Cl)cc(Cl)c3)c(C(F)(F)F)c2)cc1	SIRT6	enzyme activity	inhibitor	fluorescence			1240
CCOc1ccc2c(-c3cc(C)nc(Nc4cc(OC)cc(C(F)(F)F)c4)n3)cnn2n1	Dual specificity protein kinase CLK3 (CLK3, Homo sapiens, UniProt P49761)	enzyme activity	inhibitor				> 10000
CN(C(=O)n1cnc(-c2ccc[n+]([O-])c2)c1)C1CCCCC1	Multidrug and toxin extrusion protein 1 (SLC47A1, Homo sapiens, UniProt Q96FL8)	transporter uptake	inhibitor		MDCK-II		> 33300
C=CC(=O)Nc1ccc(N2CCC[C@@H](Nc3ncc(Cl)c(-c4c[nH]c5ccccc45)n3)C2)cc1C	Cyclin-dependent kinase 2, with cyclin A (CDK2, Homo sapiens, UniProt P24941)	enzyme activity	inhibitor	FRET			1100
Cc1cccc(-c2cc(C)n[nH]2)c1	ALK	enzyme activity	inhibitor	TR-FRET			230000
NC(=O)c1ccc(C(=O)NOCc2cc(Cl)cc(Cl)c2)cc1	SIRT6	enzyme activity	inhibitor	fluorescence			2970
CN(Cc1ccc(NC(=O)C2=Cc3cc(-c4ccc(OCCCO)cc4)ccc3CCC2)cc1)C1CCOCC1	CCR2	ligand displacement		radioligand		cell membranes	199
C=CC(=O)N1CCN(C(=O)c2cc(Cc3n[nH]c(=O)c4ccccc34)ccc2F)CC1	PARP2	enzyme activity	inhibitor				31.7
O=C1c2ccccc2-c2cccc3cccc1c23	PTPRC	enzyme activity	inhibitor	fluorescence			> 150000
Cc1cc(-c2cccc(C(F)(F)F)c2)n[nH]1	ALK	enzyme activity	inhibitor	TR-FRET			60000
NC(=O)c1ccc(C(=O)NOCc2ccc(Oc3ccccc3)cc2)cc1	SIRT6	enzyme activity	inhibitor	fluorescence			1910

SMILES	target	read-out	mode	method	cells	notes	IC50 [nM]
NC(=O)c1ccc[n+]([C@@H]2O[C@H](COP(=O)([O-])OP(=O)(O)OC[C@H]3O[C@@H](n4cnc5c(N)ncnc54)[C@H](O)[C@@H]3O)[C@@H](O)[C@H]2O)c1	PARP2	enzyme activity	inhibitor				50000
NC(=O)c1ccc(C(=O)NOCc2ccc(Sc3cc(F)cc(F)c3)c(C(F)(F)F)c2)cc1	SIRT6	enzyme activity	inhibitor	fluorescence			1300
COc1cc2nccc(Oc3ccc(NC(=O)c4cc5c(n(-c6ccccc6)c4=O)CCCC5=O)nc3)c2cc1OC	FYN	enzyme activity in cells	inhibitor	ATP luminescence			> 100
Cc1cc(-c2cccc(F)c2)n[nH]1	ALK	enzyme activity	inhibitor	TR-FRET			240000
Cc1cnc(-c2ccc(-c3ccc(NC(=O)Nc4c(F)cc(F)cc4F)cc3F)c3c2C(=O)NC3)[nH]1	Mitogen-activated protein kinase kinase kinase kinase 1 (MAP4K1, Homo sapiens, UniProt Q92918)	enzyme activity	inhibitor				11.5
Cc1nc2ccc(Br)cc2c(=O)n1/N=C/c1ccc(C(=O)O)cc1	CTSB	enzyme activity	inhibitor				33500
CCn1c(-c2nc3cc(C(=O)N4CCC[C@@H](N)C4)cc(OC)c3n2C)cc2cccnc21	SCN5A	ion current	inhibitor				50100
CC(C)C[C@H](NC(=O)[C@H]1O[C@@H]1C(=O)O)C(=O)NCCCCN=C(N)N	CTSB	enzyme activity	inhibitor				3.15
CN1C(=O)c2c(nn(Cc3ccc(-c4cccc(F)n4)cc3)c2Nc2ccccc2)N2C1=N[C@@H]1CCC[C@@H]12	PDE1A	enzyme activity	inhibitor	radiometric			0.031
COc1cc(/C=N/n2c(C)nc3ccc(C)cc3c2=O)cc([N+](=O)[O-])c1O	CTSB	enzyme activity	inhibitor				107000
CCS(=O)(=O)Nc1ccc(C(=O)NC2CC3CCC2C3)cc1 (centres unmarked)	Pantothenate kinase 1 (Homo sapiens, UniProt Q8TE04)	enzyme activity	inhibitor	ATP luminescence			270
O=c1cc(-c2ccc3c(c2)OCO3)oc2c1ccc1occc12	Cyclin-dependent kinase 2, with cyclin E1 (CDK2, Homo sapiens, UniProt P24941)	enzyme activity	inhibitor	ADP detection			> 100000
COC(=O)[C@@]1(c2ccc(F)cc2F)C[C@@H]1Oc1ccc(C#N)cc1-c1cc(C)[nH]n1 (racemic)	ALK	enzyme activity	inhibitor	TR-FRET			41
COc1ccc2c(Oc3ccc4c(C(=O)Nc5ccccc5N)cccc4c3)ccnc2c1	FYN	enzyme activity	inhibitor				> 500
CC(=O)c1ccc2[nH]c3nc(C)ccc3c2c1	ALK	enzyme activity	inhibitor	ELISA			> 10000
NS(=O)(=O)c1ccc(C(=O)NOCc2ccccc2)cc1	SIRT6	enzyme activity	inhibitor	fluorescence			116000
Cc1cc(-c2cccc(C(C)(C)C)c2)[nH]n1	ALK	enzyme activity	inhibitor	TR-FRET			270000
COc1ccc(-c2ccc3[nH]c4ncc(-c5cccc(N)c5)cc4c3c2)cc1	ALK	enzyme activity	inhibitor	ELISA			> 10000
CN(Cc1ccc(NC(=O)C2=Cc3cc(-c4ccc(OCCCCCF)cc4)ccc3CCC2)cc1)C1CCOCC1	CCR2	calcium signal	antagonist				0.76
Oc1ccc(-c2ccc3[nH]c4ncc(/C=C/c5cccc(F)c5)cc4c3c2)cc1	ALK	enzyme activity	inhibitor	ELISA			> 10000
Nc1nonc1-n1cc(C(=O)N/N=C/c2ccc(C(F)(F)F)cc2C(F)(F)F)nn1	SIRT6	enzyme activity	inhibitor	fluorescence			2690
Cc1ccc(CONC(=O)c2ccc(C(N)=O)cc2)cc1	SIRT6	enzyme activity	inhibitor	fluorescence			7710
CN(Cc1ccc(NC(=O)C2=Cc3cc(-c4ccc(OCCCCCO)cc4)ccc3CCC2)cc1)C1CCOCC1	C-C chemokine receptor type 5 (CCR5, Homo sapiens, UniProt P51681)	ligand displacement		radioligand		cell membranes	3100
N#Cc1ccc(COC[C@H]2O[C@@H](n3c(NCc4ccc(Cl)c(Cl)c4)nc4c(N)ncnc43)[C@H](O)[C@@H]2O)cc1	Heat shock cognate 71 kDa protein (HSPA8, Homo sapiens, UniProt P11142)	ligand displacement		FP			390
C=C(C)[C@H](CC=C(C)C)Cc1c(O)cc(OC)c(C(=O)/C=C/c2ccc(O)cc2O)c1O	FASN	enzyme activity	inhibitor	radiometric			9600
